From ChEMBL document CHEMBL1146048, “Imidazo[1,2-a]pyrazin-8-ones, imidazo[1,2-d][1,2,4]triazin-8-ones and imidazo[2,1-f][1,2,4]triazin-8-ones as alpha2/alpha3 subtype selective GABA A agonists for the treatment of anxiety” (Bioorg Med Chem Lett, 2006)
Active and inactive are the calls of the source. The rule behind the calls is not given here.

Columns and labels:
[1] = biological target: T1, GABA-A receptor; alpha-3/beta-3/gamma-2 (Homo sapiens, UniProt P18507+P28472+P34903); test: Displacement of [3H]Ro-151788 from human recombinant GABA-Aalpha3 receptor plus beta3gamma2; format: protein-complex assay
T1 sequence (P18507 whole entry): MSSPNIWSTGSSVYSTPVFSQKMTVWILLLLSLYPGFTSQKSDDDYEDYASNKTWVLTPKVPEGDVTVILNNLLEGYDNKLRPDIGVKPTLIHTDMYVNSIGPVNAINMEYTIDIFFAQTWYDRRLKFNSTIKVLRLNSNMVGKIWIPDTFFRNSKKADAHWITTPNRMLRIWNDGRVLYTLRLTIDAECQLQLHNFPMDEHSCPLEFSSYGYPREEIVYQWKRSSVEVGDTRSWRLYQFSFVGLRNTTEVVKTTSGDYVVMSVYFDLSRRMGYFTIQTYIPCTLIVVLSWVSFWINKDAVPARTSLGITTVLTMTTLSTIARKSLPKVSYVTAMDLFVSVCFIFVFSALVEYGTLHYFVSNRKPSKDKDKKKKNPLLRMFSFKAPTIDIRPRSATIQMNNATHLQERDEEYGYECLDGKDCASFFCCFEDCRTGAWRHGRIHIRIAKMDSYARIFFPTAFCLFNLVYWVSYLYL
T1 sequence (P28472 whole entry): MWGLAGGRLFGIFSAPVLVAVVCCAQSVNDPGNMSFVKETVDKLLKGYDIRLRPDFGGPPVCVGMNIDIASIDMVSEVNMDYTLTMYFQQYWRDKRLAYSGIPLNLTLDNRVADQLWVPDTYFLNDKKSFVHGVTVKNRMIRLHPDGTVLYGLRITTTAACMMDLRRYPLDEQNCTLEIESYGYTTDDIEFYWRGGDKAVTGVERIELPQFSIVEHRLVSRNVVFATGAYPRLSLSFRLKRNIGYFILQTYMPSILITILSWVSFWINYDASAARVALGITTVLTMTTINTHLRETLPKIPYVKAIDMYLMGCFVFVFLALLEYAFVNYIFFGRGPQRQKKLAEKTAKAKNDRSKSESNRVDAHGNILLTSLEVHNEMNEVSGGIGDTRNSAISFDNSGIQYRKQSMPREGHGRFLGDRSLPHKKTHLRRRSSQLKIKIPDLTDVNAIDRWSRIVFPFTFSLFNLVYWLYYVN
T1 sequence (P34903 whole entry): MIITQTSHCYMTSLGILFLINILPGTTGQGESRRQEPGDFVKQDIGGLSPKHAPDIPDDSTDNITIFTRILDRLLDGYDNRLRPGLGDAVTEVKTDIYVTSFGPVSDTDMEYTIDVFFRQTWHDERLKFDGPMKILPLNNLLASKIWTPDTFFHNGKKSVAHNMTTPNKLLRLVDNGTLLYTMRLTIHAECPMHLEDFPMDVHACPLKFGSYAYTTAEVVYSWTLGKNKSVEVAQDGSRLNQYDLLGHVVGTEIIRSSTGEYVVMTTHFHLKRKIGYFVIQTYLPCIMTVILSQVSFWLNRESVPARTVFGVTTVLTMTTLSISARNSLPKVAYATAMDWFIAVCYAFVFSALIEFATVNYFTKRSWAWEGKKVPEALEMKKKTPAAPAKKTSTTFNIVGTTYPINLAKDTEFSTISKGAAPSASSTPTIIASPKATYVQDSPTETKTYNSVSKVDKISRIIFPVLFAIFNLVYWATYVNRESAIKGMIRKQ
Method in brief: (§1)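 Stably expressed human recombinant αxβ3γ2 GABAA receptors (x = 1, 3 or 5), benzodiazepine site. Competition against 1.8 nM [3H]Ro15-1788. IC50 for inhibition of binding converted to Ki by Cheng–Prusoff. Mean of 3–6 determinations.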

[2] = biological target: T2, GABA-A receptor; alpha-5/beta-3/gamma-2 (Homo sapiens, UniProt P18507+P28472+P31644); test: Displacement of [3H]Ro-151788 from human recombinant GABA-Aalpha5 receptor plus beta3gamma2; format: protein-complex assay; method in brief: as §1
T2 sequence (P18507 whole entry): T1 sequence (P18507 whole entry)
T2 sequence (P28472 whole entry): T1 sequence (P28472 whole entry)
T2 sequence (P31644 whole entry): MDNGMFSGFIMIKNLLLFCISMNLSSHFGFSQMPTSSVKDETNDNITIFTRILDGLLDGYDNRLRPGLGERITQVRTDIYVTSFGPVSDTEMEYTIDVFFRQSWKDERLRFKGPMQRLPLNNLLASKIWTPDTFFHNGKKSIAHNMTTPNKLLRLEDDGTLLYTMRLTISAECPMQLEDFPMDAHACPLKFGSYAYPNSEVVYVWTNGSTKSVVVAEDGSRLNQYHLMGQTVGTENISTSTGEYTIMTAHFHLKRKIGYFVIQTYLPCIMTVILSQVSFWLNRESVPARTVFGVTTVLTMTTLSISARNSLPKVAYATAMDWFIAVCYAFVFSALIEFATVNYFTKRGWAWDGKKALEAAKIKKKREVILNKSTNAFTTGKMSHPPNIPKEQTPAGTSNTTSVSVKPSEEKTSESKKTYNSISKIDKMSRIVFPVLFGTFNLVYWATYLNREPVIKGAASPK

[3] = biological target: GABA-A receptor; alpha-1/beta-3/gamma-2 (Homo sapiens) (UniProt P14867+P18507+P28472); test: Efficacy against human recombinant GABA-Aalpha1 receptor plus beta-3-gamma-2 expressed in L(tk-) cells by whole cell patch clamp method; format: functional, cell-based
Method in brief: (§2)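 Whole-cell patch clamp on L(tk-) cells stably expressing α1β3γ2 or α3β3γ2 GABAA receptors. Test compound modulation of current evoked by a sub-maximal (EC20) GABA concentration. Means of at least seven independent experiments.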

[4] = biological target: T3, GABA-A receptor; alpha-1/beta-3/gamma-2 (Homo sapiens, UniProt P14867+P18507+P28472); test: Displacement of [3H]Ro-151788 from human recombinant GABA-Aalpha1 receptor plus beta3gamma2; format: protein-complex assay; method in brief: as §1
T3 sequence (P14867 whole entry): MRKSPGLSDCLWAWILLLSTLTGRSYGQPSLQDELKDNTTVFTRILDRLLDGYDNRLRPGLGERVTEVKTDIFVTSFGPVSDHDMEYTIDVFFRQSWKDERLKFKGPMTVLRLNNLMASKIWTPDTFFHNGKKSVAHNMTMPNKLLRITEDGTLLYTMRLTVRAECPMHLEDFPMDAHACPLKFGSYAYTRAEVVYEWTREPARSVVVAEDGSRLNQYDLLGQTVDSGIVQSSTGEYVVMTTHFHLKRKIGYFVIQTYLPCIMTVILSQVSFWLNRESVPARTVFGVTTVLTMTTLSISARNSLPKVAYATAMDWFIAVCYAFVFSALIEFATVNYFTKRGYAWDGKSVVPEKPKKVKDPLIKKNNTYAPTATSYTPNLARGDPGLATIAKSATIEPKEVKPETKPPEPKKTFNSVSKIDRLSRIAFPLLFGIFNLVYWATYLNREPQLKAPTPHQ
T3 sequence (P18507 whole entry): T1 sequence (P18507 whole entry)
T3 sequence (P28472 whole entry): T1 sequence (P28472 whole entry)

[5] = biological target: GABA-A receptor; alpha-3/beta-3/gamma-2 (Homo sapiens) (UniProt P18507+P28472+P34903); test: Efficacy against human recombinant GABA-Aalpha3 receptor plus beta-3-gamma-2 expressed in L(tk-) cells by whole cell patch clamp method; format: functional, cell-based; method in brief: as §2
[6] = biological target: GABA-A receptor; alpha-5/beta-3/gamma-2 (Homo sapiens) (UniProt P18507+P28472+P31644); test: Efficacy against human recombinant GABA-Aalpha5 receptor plus beta-3-gamma-2 expressed in L(tk-) cells by whole cell patch clamp method; format: functional, cell-based
Method in brief: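 Human α5β3γ2 GABA-A receptors stably expressed in L(tk-) cells; whole-cell patch clamp recording. Test compound applied against the current evoked by a sub-maximal GABA concentration (EC20), and efficacy expressed as the change in that current. Values are means of at least seven independent experiments.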

[7] = biological target: T4, GABA-A receptor; anion channel (Rattus norvegicus) (UniProt O09028+P15431+P18506+P18508+P19969+P20236+P23574+P23576+P28471+P28473+P30191+P62813+P63079+P63138+Q91ZM7+Q9ES14); test: Displacement of [3H]Ro-151788 from GABA-Aalpha receptor in rat po; format: functional
[8] = tested on: Rattus norvegicus; test: Activity in rat beam walking assay at 100 mg/kg, po; format: functional, organism-based; design: dose 100 mg/kg
[9] = Plasma clearance in rat; format: ADME, organism-based
[10] = Half life in rat; format: ADME, organism-based; conditions: in vivo
[11] = tested on: Rattus norvegicus; test: Anxiolytic activity in rat elevated plus maze assay at 3 mg/kg, po; format: functional, organism-based; design: dose 3 mg/kg
[12] = Bioavailability in rat; format: ADME, organism-based; conditions: in vivo
[13] = biological target: T4, GABA-A receptor; anion channel (Rattus norvegicus); test: Receptor occupancy at BZ site of GABA-Aalpha receptor in rat at 3 mg/kg, po; format: functional, organism-based; design: dose 3 mg/kg

Row | Ki [1] [nM] | Ki [2] [nM] | Efficacy [3] [%] | Ki [4] [nM] | Efficacy [5] [%] | ID50 [7] [mg/kg] | clearance [9] [mL/min/kg] | half-life [10] [h] | bioavailability [12] [%] | Activity [13] [%] | SMILES | Efficacy [6] [%] | Activity [8] | Activity [11]
1 | 4.6 | 4.8 | -46 | 2.5 | – | – | – | – | – | – | Cn1cnn2c(-c3ccc(F)c(-c4ccc(F)cc4C#N)c3)cnc2c1=O | – | – | –
2 | 3.4 | 0.95 | -19 | 2.4 | -7 | – | – | – | – | – | CCn1ncn2c(-c3ccc(F)c(-c4ccc(F)cc4C#N)c3)cnc2c1=O | – | – | –
3 | 4.7 | 2.3 | -9 | 6.5 | 1 | – | – | – | – | – | Cn1ncn2c(-c3ccc(F)c(-c4ccc(F)cc4C#N)c3)cnc2c1=O | – | – | –
4 | 0.7 | 0.1 | 27 | 0.53 | 51 | – | – | – | – | – | Cn1ccn2c(-c3ccc(F)c(-c4ccccc4C#N)c3)cnc2c1=O | – | – | –
5 | 0.59 | 0.19 | 3 | 0.16 | 28 | – | – | – | – | – | Cn1ccn2c(-c3ccc(F)c(-c4c(F)cccc4C#N)c3)cnc2c1=O | – | – | –

Further lines, the molecule ahead of its results:

Row | SMILES | Ki [1] [nM] | Ki [2] [nM] | Efficacy [3] [%] | Ki [4] [nM] | Efficacy [5] [%] | ID50 [7] [mg/kg] | clearance [9] [mL/min/kg] | half-life [10] [h] | bioavailability [12] [%] | Activity [13] [%] | Efficacy [6] [%] | Activity [8] | Activity [11]
6 | Cn1ccn2c(-c3ccc(F)c(-c4ccc(F)cc4C#N)c3)cnc2c1=O | 1.9 | 0.39 | -27 | 0.7 | 44 | – | – | – | – | – | – | – | –
7 | CC(C)(O)c1cnn2c(-c3ccc(F)c(-c4c(F)cccc4C#N)c3)cnc2n1 | 1.5 | 0.9 | 4 | 0.6 | 65 | – | – | – | – | – | 44 | – | –
8 | CC(C)(O)c1ccn2c(-c3ccc(F)c(-c4cccnc4)c3)cnc2n1 | – | 0.52 | – | 1.4 | – | – | – | – | – | – | – | – | –
9 | CCn1ccn2c(-c3ccc(F)c(-c4ccc(F)cc4C#N)c3)cnc2c1=O | 0.9 | 0.15 | -8 | 0.28 | 43 | 0.7 | 17 | 5 | 38 | 86 | -4 | inactive | Active
